Experimental data reported in ChEMBL document CHEMBL4350992, “Identification of Diketopiperazine-Containing 2-Anilinobenzamides as Potent Sirtuin 2 (SIRT2)-Selective Inhibitors Targeting the "Selectivity Pocket", Substrate-Binding Site, and NAD+-Binding Site” (J Med Chem, 2019).
The source made the active and inactive calls. No cut-off for these calls is given here.

Key:
[1] = target: T1, NAD-dependent protein deacetylase sirtuin-1 (Homo sapiens) (UniProt Q96EB6); experiment: Inhibition of human N-terminal His-tagged SIRT1 expressed in Escherichia coli at 50 uM using p53 (Arg-His-Lys-Lys(Ac)) (379 to 382 residues) as substrate incubated for 3 hrs measured up to 30 mins by fluorescence assay relative to control
T1 sequence (whole entry): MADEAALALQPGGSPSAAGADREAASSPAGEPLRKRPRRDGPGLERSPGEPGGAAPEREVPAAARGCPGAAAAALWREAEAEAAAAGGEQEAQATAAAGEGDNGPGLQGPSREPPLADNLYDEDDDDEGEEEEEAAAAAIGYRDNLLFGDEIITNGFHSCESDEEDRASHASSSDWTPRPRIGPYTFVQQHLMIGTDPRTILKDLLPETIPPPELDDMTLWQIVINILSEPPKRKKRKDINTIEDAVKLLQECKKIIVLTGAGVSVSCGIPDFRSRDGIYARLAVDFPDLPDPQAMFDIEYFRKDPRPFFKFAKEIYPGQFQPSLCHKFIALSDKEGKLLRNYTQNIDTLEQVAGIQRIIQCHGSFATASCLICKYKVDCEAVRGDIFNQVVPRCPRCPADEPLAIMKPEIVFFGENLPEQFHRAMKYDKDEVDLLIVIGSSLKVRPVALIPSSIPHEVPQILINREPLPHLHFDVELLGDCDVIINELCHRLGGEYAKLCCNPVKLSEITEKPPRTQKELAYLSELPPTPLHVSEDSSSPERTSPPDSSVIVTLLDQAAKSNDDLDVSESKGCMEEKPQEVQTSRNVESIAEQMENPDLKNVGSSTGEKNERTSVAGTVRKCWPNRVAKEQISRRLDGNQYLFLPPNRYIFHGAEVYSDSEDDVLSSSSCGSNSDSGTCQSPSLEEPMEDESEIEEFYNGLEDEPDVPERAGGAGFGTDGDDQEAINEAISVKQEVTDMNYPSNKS

[2] = target: T2, NAD-dependent protein deacetylase sirtuin-2 (Homo sapiens) (UniProt Q8IXJ6); experiment: Inhibition of human N-terminal His-tagged SIRT2 expressed in Escherichia coli at 10 uM using p53 (Gln-Pro-Lys-Lys(Ac)) (317 to 320 residues) as substrate incubated for 3 hrs measured up to 30 mins by fluorescence assay relative to control
T2 sequence (whole entry): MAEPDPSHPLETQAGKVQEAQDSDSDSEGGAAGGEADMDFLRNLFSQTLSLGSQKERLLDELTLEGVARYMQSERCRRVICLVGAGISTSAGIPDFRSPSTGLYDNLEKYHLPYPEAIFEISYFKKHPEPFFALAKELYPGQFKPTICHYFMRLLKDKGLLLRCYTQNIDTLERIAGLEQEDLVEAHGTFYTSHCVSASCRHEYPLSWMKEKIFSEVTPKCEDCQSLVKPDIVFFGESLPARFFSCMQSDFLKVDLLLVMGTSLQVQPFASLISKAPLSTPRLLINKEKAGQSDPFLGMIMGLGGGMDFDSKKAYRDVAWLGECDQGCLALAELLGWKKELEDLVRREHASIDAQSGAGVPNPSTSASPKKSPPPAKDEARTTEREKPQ

[3] = target: T1, NAD-dependent protein deacetylase sirtuin-1 (Homo sapiens); experiment: Inhibition of human N-terminal His-tagged SIRT1 expressed in Escherichia coli at 100 uM using p53 (Arg-His-Lys-Lys(Ac)) (379 to 382 residues) as substrate incubated for 3 hrs measured up to 30 mins by fluorescence assay relative to control
N2a = experiment: Induction of neurite outgrowth in mouse Neuro2a cells at 0.2 to 2 uM measured after 24 hrs by microscopic analysis; format: functional, cell-based
Procedure, shortened: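 N2a cells were plated at 1×10⁴ cells/mL in DMEM with 10% FBS, then switched to DMEM with 2% FBS for differentiation. Compound was added for 24 or 48 h and morphology scored by microscopy. A cell counted as differentiated if it had ≥1 neurite longer than twice the soma diameter; ≥100 cells were counted per condition. Triplicate experiments, mean ± SD, one-way ANOVA with Dunnett's test.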

[4] = target: T3, NAD-dependent protein deacetylase sirtuin-3, mitochondrial (Homo sapiens) (UniProt Q9NTG7); experiment: Inhibition of human N-terminal His-tagged SIRT3 (102 to 399 residues) expressed in Escherichia coli at 100 uM using p53 (Gln-Pro-Lys-Lys(Ac)) (317 to 320 residues) as substrate incubated for 3 hrs measured up to 30 mins by fluorescence assay relative to control
T3 sequence (whole entry): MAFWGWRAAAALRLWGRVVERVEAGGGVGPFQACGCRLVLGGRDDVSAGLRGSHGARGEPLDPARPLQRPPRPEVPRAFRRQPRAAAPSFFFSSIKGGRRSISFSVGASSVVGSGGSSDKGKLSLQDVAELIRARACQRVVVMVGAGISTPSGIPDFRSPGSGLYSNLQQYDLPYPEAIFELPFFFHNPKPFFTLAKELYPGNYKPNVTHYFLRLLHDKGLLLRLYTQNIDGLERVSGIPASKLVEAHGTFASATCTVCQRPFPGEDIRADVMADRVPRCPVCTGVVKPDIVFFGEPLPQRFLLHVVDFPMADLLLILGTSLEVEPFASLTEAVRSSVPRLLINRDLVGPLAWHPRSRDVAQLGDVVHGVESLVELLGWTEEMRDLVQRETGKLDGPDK

MCF7 [5] = experiment: Growth inhibition of human MCF7 cells at 30 uM measured after 72 hrs by AlamarBlue assay relative to control; format: functional; settings: MCF7, 72 h, read-out: GI
Procedure, shortened: (§1)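 MCF-7 cells in DMEM with 10% FBS were seeded at 1×10³ cells/well. After 24 h at 37°C, 5% CO₂, compound in medium was added at varying concentrations for 72 h. AlamarBlue was then added for 3 h and fluorescence read (ex 540/em 590 nm). Percent growth was calculated from the readings, and GI50 from the dose response. Three independent determinations.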

[6] = target: NAD-dependent protein deacylase sirtuin-5, mitochondrial (Homo sapiens) (UniProt Q9NXA8); experiment: Inhibition of human N-terminal His-tagged SIRT5 (37 to 310 residues) expressed in Escherichia coli at 100 uM using flour de lys succinyl as substrate incubated for 3 hrs measured up to 30 mins by fluorescence assay relative to control
[7] = target: T2, NAD-dependent protein deacetylase sirtuin-2 (Homo sapiens); experiment: Inhibition of SIRT2 in human MCF7 cells assessed as accumulation of acetylated-alpha tubulin at 0.1 uM measured after 24 hrs by Western blot analysis relative to alpha-tubulin; format: cell-based
Procedure, shortened: (§2)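 MCF-7 cells (5×10⁵ per dish) were treated 24 h, lysed in SDS buffer and protein was quantified by BCA. Equal protein was run on 5–20% SDS-PAGE and transferred to PVDF. Blots were probed for H3K9Ac, H3, acetyl-α-tubulin and α-tubulin, then given HRP secondaries and ECL detection. Acetyl/total ratios came from blot optical density.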

[8] = target: T1, NAD-dependent protein deacetylase sirtuin-1 (Homo sapiens); experiment: Inhibition of SIRT1 in human MCF7 cells assessed as H3K9Ac expression at 0.1 uM measured after 24 hrs by Western blot analysis relative to H3; format: cell-based; procedure, shortened: as §2
MCF7 [9] = experiment: Growth inhibition of human MCF7 cells measured after 72 hrs by AlamarBlue assay; format: functional; settings: MCF7, 72 h; procedure, shortened: as §1
MCF7 [10] = experiment: Growth inhibition of human MCF7 cells at 15 uM measured after 72 hrs by AlamarBlue assay; format: functional, cell-based; procedure, shortened: as §1
[11] = target: T2, NAD-dependent protein deacetylase sirtuin-2 (Homo sapiens); experiment: Inhibition of human N-terminal His-tagged SIRT2 expressed in Escherichia coli at 50 uM using p53 (Gln-Pro-Lys-Lys(Ac)) (317 to 320 residues) as substrate incubated for 3 hrs measured up to 30 mins by fluorescence assay relative to control

NAD-dependent protein deacylase sirtuin-5, mitochondrial (Homo sapiens), sequence (Q9NXA8 37-310 limits assumed): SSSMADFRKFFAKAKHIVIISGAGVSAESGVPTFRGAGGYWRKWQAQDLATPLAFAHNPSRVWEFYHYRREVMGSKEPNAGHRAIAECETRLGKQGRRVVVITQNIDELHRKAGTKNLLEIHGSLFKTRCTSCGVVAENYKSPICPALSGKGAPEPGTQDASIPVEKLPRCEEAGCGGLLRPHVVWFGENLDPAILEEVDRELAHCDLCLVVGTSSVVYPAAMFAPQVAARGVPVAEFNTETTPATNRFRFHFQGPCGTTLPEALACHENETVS

SMILES | inhibition [1] [%] | inhibition [2] [%] | other results
O=C(Nc1ccccc1)c1ccccc1Nc1cccc(OCCc2ccccc2)c1 | 9 | 44 | 
NC(=O)c1ccccc1Nc1cccc(OCCc2ccccc2)c1 | 12 | 90 | inhibition [3]: 17%; Activity (N2a): Active; inhibition [4]: 17%; inhibition of growth at 30 µM (MCF7 [5]): 30%; inhibition [6]: 8%
O=C(CCCCCCC(=O)Nc1ccccc1)NO |  |  | fold change (FC) [7]: 1.61; fold change (FC) [8]: 1.3
CC(C)(C)OC(=O)NCCCCNC(=O)CNC(=O)c1ccccc1Nc1cccc(OCCc2ccccc2)c1 | 23 | 83 | 
O=C(O)CNC(=O)c1ccccc1Nc1cccc(OCCc2ccccc2)c1 | 8 | 50 | 
C#CCNC(=O)c1ccccc1Nc1cccc(OCCc2ccccc2)c1 | 12 | 77 | 
C[C@H](NC(=O)[C@H](CCCCNC(=S)CNC(=O)c1ccccc1Nc1cccc(OCCc2ccccc2)c1)NC(=O)OCc1ccccc1)C(N)=O |  |  | Activity (N2a): Active; GI50 (MCF7 [9]): 8.43 µM
CCCCCCCCCCCCCC(=S)NCCCC[C@H](NC(=O)OCc1ccccc1)C(=O)Nc1ccccc1 |  |  | growth inhibition (GI) (MCF7 [10]): Active; Activity (N2a): Active
O=C(NCCc1ccccc1)c1ccccc1Nc1cccc(OCCc2ccccc2)c1 | 5 | 46 | 
CC(C)CCNC(=O)c1ccccc1Nc1cccc(OCCc2ccccc2)c1 | 8 | 45 | inhibition [11]: 70%
CC(C)(C)OC(=O)NCCCNC(=O)c1ccccc1Nc1cccc(OCCc2ccccc2)c1 | 4 | 57 | 
CC(C)(C)OC(=O)NCCNC(=O)c1ccccc1Nc1cccc(OCCc2ccccc2)c1 | 11 | 77 | 
CCCCNC(=O)c1ccccc1Nc1cccc(OCCc2ccccc2)c1 | 2 | 57 | 
CN(C)CCNC(=O)c1ccccc1Nc1cccc(OCCc2ccccc2)c1 | 18 | 59 | inhibition [11]: 74%
CONC(=O)c1ccccc1Nc1cccc(OCCc2ccccc2)c1 | 6 | 63 | 
CCN(CC)C(=O)c1ccccc1Nc1cccc(OCCc2ccccc2)c1 | 11 | 61 | 
COC(=O)CNC(=O)c1ccccc1Nc1cccc(OCCc2ccccc2)c1 | 17 | 72 | 

SMILES | inhibition [1] [%] | inhibition [2] [%] | other results
O=C(NCc1ccccc1)c1ccccc1Nc1cccc(OCCc2ccccc2)c1 | 12 | 70 | 
O=C(NC1CCN(Cc2ccccc2)CC1)c1ccccc1Nc1cccc(OCCc2ccccc2)c1 | 8 | 56 | 
O=C(NCCO)c1ccccc1Nc1cccc(OCCc2ccccc2)c1 | 12 | 76 | 
O=C(NC1CCCCC1)c1ccccc1Nc1cccc(OCCc2ccccc2)c1 | 15 | 28 | 
NC(=O)CNC(=O)c1ccccc1Nc1cccc(OCCc2ccccc2)c1 | 10 | 85 | 
CCCCCNC(=O)c1ccccc1Nc1cccc(OCCc2ccccc2)c1 | 9 | 50 | 
O=C(O)c1ccccc1Nc1cccc(OCCc2ccccc2)c1 | 2.5 | 12 | 
O=C(c1ccccc1Nc1cccc(OCCc2ccccc2)c1)N1CCOCC1 | 4 | 71 | 
O=C(NO)c1ccccc1Nc1cccc(OCCc2ccccc2)c1 | 13 | 68 | 
CC(C)(C)OC(=O)NCCCCCNC(=O)CNC(=O)c1ccccc1Nc1cccc(OCCc2ccccc2)c1 | 14 | 83 | 
CCCNC(=O)c1ccccc1Nc1cccc(OCCc2ccccc2)c1 | 8 | 58 | 
C[C@H](NC(=O)c1ccccc1Nc1cccc(OCCc2ccccc2)c1)C(N)=O | 15 | 81 | 
NC(=O)Cc1ccccc1Nc1cccc(OCCc2ccccc2)c1 | 19 | 68 | 
Cc1cc(C)nc(SCC(=O)Oc2cccc(Nc3ccccc3C(N)=O)c2)n1 | 7 | 26 | 
NC(=O)c1ccccc1Nc1cccc(OCCc2ccc3ccccc3c2)c1 | 7 | 75 | 
O=C(NOC1CCCCO1)c1ccccc1Nc1cccc(OCCc2ccccc2)c1 (stereo not drawn) | 8 | 54 | 
